Assay results taken from ChEMBL document CHEMBL4196148, “Antibacterial Prenylated Isoflavonoids from the Stems of Millettia extensa” (2018).
≈ marks a conversion by molar mass, not a printed value. Calls of active or inactive are those of the source. The rule behind the calls is not given here.

Key:
Salmonella typhimurium = experiment: Antibacterial activity against Salmonella typhimurium TISTR 781 by 2-fold serial dilution method; type: functional, Salmonella enterica subsp. enterica serovar Typhimurium
Procedure, shortened: (§1)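 MICs determined following Clinical and Laboratory Standards Institute recommendations, reported in μg/mL.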

Pseudomonas aeruginosa = experiment: Antibacterial activity against Pseudomonas aeruginosa TISTR 292 by 2-fold serial dilution method; type: functional; procedure, shortened: as §1
Staphylococcus aureus [1] = experiment: Antibacterial activity against Staphylococcus aureus TISTR 1466 at >128 ug/ml by 2-fold serial dilution method; type: functional, organism-based; procedure, shortened: as §1
[2] = tested on: Staphylococcus epidermidis; experiment: Antibacterial activity against Staphylococcus epidermidis ATCC 12228 at >128 ug/ml by 2-fold serial dilution method; type: functional, organism-based; procedure, shortened: as §1
Bacillus subtilis [3] = experiment: Antibacterial activity against Bacillus subtilis TISTR 008 at >128 ug/ml by 2-fold serial dilution method; type: functional, organism-based; conditions: Bacillus spizizenii; procedure, shortened: as §1
Bacillus subtilis [4] = experiment: Antibacterial activity against Bacillus subtilis TISTR 008 by 2-fold serial dilution method; type: functional, Bacillus spizizenii; procedure, shortened: as §1
Staphylococcus aureus [5] = experiment: Antibacterial activity against Staphylococcus aureus TISTR 1466 by 2-fold serial dilution method; type: functional; procedure, shortened: as §1
[6] = tested on: Staphylococcus epidermidis; experiment: Antibacterial activity against Staphylococcus epidermidis ATCC 12228 by 2-fold serial dilution method; type: functional; procedure, shortened: as §1

| Molecule | MIC (Salmonella typhimurium; Salmonella enterica) [µg/mL] | MIC (Pseudomonas aeruginosa) [µg/mL] | Activity (Staphylococcus aureus [1]) | Activity [2] | Activity (Bacillus subtilis [3]) | MIC (Bacillus subtilis [4]) [µg/mL] | MIC (Staphylococcus aureus [5]) [µg/mL] | MIC [6] [µg/mL] | MIC (Salmonella typhimurium; Salmonella enterica subsp. enterica serovar Typhimurium) [µg/mL] |
| --- | --- | --- | --- | --- | --- | --- | --- | --- | --- |
| CC(C)=CCOc1ccc(-c2coc3cc4c(c(O)c3c2=O)C=CC(C)(C)O4)c(O)c1 | 128 (≈ 304 µM) | 128 (≈ 304 µM) | inactive | inactive | inactive | – | – | – | – |
| Oc1ccc2c(c1)OC[C@H]1c3cc4c(cc3O[C@@H]21)OCO4 [MAACKIAIN] | 128 (≈ 450 µM) | 128 (≈ 450 µM) | inactive | inactive | inactive | – | – | – | – |
| CN[C@H](CC(C)C)C(=O)N[C@H]1C(=O)N[C@@H](CC(N)=O)C(=O)N[C@H]2C(=O)N[C@H]3C(=O)N[C@H](C(=O)N[C@H](C(=O)O)c4cc(O)cc(O)c4-c4cc3ccc4O)[C@H](O)c3ccc(c(Cl)c3)Oc3cc2cc(c3O[C@@H]2O[C@H](CO)[C@@H](O)[C@H](O)[C@H]2O[C@H]2C[C@](C)(N)[C@H](O)[C@H](C)O2)Oc2ccc(cc2Cl)[C@H]1O [VANCOMYCIN] | – | – | – | – | – | 0.25 (≈ 0.173 µM) | 0.25 (≈ 0.173 µM) | 0.25 (≈ 0.173 µM) | – |
| CC(C)=CCC1=C(O)c2c(occ(-c3ccc(O)cc3O)c2=O)C(CC=C(C)C)(CC=C(C)C)C1=O | 128 (≈ 261 µM) | 128 (≈ 261 µM) | – | – | – | 2 (≈ 4.08 µM) | 2 (≈ 4.08 µM) | 2 (≈ 4.08 µM) | – |
| CC(C)=CCc1c2c(c(O)c3c(=O)c(-c4ccc(O)c(O)c4)coc13)C=CC(C)(C)O2 [AURICULASIN] | 128 (≈ 304 µM) | 128 (≈ 304 µM) | – | – | – | 8 (≈ 19 µM) | 4 (≈ 9.51 µM) | 4 (≈ 9.51 µM) | – |
| CC(C)=CCc1c2c(c3occ(-c4ccc(O)cc4O)c(=O)c3c1O)C=CC(C)(C)O2 | 128 (≈ 304 µM) | 128 (≈ 304 µM) | – | – | – | 2 (≈ 4.76 µM) | 2 (≈ 4.76 µM) | 2 (≈ 4.76 µM) | – |
| GENTAMICIN | – | 2 | – | – | – | – | – | – | 0.25 |
| CC(C)=CCOc1ccc(-c2coc3cc4c(c(O)c3c2=O)C=CC(C)(C)O4)cc1 | 128 (≈ 316 µM) | 128 (≈ 316 µM) | inactive | inactive | inactive | – | – | – | – |
| COc1cc(OC)c(-c2coc3cc4c(c(O)c3c2=O)C=CC(C)(C)O4)cc1OC | 128 (≈ 312 µM) | 128 (≈ 312 µM) | inactive | inactive | inactive | – | – | – | – |
| C=C(C)[C@@H]1Cc2c(cc(O)c3c2O[C@H]2COc4cc(OC)c(OC)cc4[C@H]2C3=O)O1 | 128 (≈ 312 µM) | 128 (≈ 312 µM) | inactive | inactive | inactive | – | – | – | – |
| CC(C)=CCc1c2c(c(O)c3c(=O)c(-c4ccc(O)cc4)coc13)C=CC(C)(C)O2 [WARANGALONE] | 128 (≈ 316 µM) | 128 (≈ 316 µM) | – | – | – | 2 (≈ 4.94 µM) | 2 (≈ 4.94 µM) | 4 (≈ 9.89 µM) | – |
| CC(C)=CCc1c2c(c(O)c3c(=O)c(-c4ccc(O)cc4O)coc13)C=CC(C)(C)O2 | 128 (≈ 304 µM) | 128 (≈ 304 µM) | – | – | – | 2 (≈ 4.76 µM) | 2 (≈ 4.76 µM) | 2 (≈ 4.76 µM) | – |
